Key:
[1] = test system: RPMI-8226 cells; type: cell-based, human
Summary of the method: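 RPMI-8226 myeloma cells were exposed to a range of test-compound concentrations for 48 h, with lovastatin 10 μM as positive control. Lysates were immunoblotted for unmodified Rap1a (antibody detects only unmodified protein), H-Ras and β-tubulin (loading), and the same lysates were used for a lambda light chain ELISA (% of untreated control; mean ± SD, n=3; two-tailed t-test, p<0.05). LEC is the lowest concentration giving a visible unmodified Rap1a band plus a significant light chain rise.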

[2] = test system: RPMI-8226 cells; assay: MTT assay; type: cell-based, human; conditions: RPMI-8226, 48 hours
[3] = test system: myeloma cells; conditions: cited from earlier work

Row | Compound | cytotoxicity in MTT assay [2] | also measured
1 | CC(C)=CCC/C(C)=C/Cn1cc(C=C(P(=O)([O-])[O-])P(=O)([O-])[O-])nn1.[Na+].[Na+].[Na+].[Na+] [Compound 29, Disodium [1-[bis(sodiooxy)phosphoryl]-2-[1-[3,7-dimethylocta-2,6-dien-1-yl]-1H-1,2,3-triazol-4-yl]ethenyl]phosphonate] | induced cytotoxicity | potency in cellular assays relative to cyclopropyl derivative 31 [1]: two-fold more potent
2 | CCC(Cc1cn(C/C=C(\C)CCC=C(C)C)nn1)(P(=O)([O-])[O-])P(=O)([O-])[O-].[Na+].[Na+].[Na+].[Na+] [Compound 4] |  | decrease in potency in cellular assays (relative to 1) [3]: five-fold
3 | CC(C)=CCC/C(C)=C/Cn1cc(CC(O)(P(=O)([O-])[O-])P(=O)([O-])[O-])nn1.[Na+].[Na+].[Na+].[Na+] [Compound 37] | induced cytotoxicity | 
4 | CC(C)=CCC/C(C)=C/Cn1cc(CC(F)(P(=O)([O-])[O-])P(=O)([O-])[O-])nn1.[Na+].[Na+].[Na+].[Na+] [Compound 7, (2-[1-(3,7-Dimethyl-octa-2,6-dienyl)-1H-[1,2,3]triazol-4-yl]-1-fluoro-1-phosphono-ethyl)-phosphonic acid] | induced cytotoxicity | 
5 | CC(C)=CCC/C(C)=C/Cn1cc(CC(C)(P(=O)([O-])[O-])P(=O)([O-])[O-])nn1.[Na+].[Na+].[Na+].[Na+] [Compound 3] |  | increase in potency in cellular assays compared to the parent compound 1 [3]: 5 fold
6 | CC(C)=CCC/C(C)=C/Cn1cc(CC(CN)(P(=O)([O-])[O-])P(=O)([O-])[O-])nn1.[Na+].[Na+].[Na+].[Na+] [Compound 17] | induced cytotoxicity | 
7 | CC(C)=CCC/C(C)=C/Cn1cc(CCP(=O)([O-])[O-])nn1.[Na+].[Na+] [Compound 27] | neither of the monophosphonates (11, 27), induced cytotoxicity | 
8 | C=C(Cc1cn(C/C=C(\C)CCC=C(C)C)nn1)P(=O)([O-])[O-].[Na+].[Na+] [Compound 11] | neither of the monophosphonates (11, 27), induced cytotoxicity | 

— paper PMC8370032 (Bioorganic & medicinal chemistry, 2021)
